Measured values of several laboratories.
Each line is one published result; the experiments were not run side by side.
Target: Discoidin domain-containing receptor 2 (DDR2, Homo sapiens, UniProt Q16832)
Residues used in one study (Q16832 22-855): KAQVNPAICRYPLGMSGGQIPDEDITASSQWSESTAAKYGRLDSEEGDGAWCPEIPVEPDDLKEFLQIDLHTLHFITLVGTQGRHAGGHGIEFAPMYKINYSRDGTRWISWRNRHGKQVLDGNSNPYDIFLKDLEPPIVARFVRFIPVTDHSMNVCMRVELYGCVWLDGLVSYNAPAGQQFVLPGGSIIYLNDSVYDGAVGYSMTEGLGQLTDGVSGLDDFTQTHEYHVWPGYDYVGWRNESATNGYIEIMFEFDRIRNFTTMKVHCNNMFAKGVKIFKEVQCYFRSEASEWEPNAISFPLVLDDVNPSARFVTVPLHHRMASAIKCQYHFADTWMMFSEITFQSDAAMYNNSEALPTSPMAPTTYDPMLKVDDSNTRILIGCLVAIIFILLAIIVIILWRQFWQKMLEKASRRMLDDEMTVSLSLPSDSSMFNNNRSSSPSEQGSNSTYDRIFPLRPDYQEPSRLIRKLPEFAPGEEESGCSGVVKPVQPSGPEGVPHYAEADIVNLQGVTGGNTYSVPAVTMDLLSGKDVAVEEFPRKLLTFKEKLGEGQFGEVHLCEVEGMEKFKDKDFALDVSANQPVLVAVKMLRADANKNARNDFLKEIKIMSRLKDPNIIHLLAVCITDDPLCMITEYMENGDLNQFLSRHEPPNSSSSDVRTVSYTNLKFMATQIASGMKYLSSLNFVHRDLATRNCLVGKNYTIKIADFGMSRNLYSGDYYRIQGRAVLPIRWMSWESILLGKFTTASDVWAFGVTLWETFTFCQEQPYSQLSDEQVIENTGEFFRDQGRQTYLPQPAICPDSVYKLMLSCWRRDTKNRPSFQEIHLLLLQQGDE

COc1cnc(Nc2cccc(S(N)(=O)=O)c2)nc1N1CCN(c2ccccc2)C(=O)C1 — remaining binding (binding, competition with immobilised ligand; 1 µM): 100%
CC(=O)C1=C(C)N(c2cccc(C(F)(F)F)c2)C(=O)N[C@@H]1c1ccc(C#N)nc1 — remaining binding (cell-free assay, competition with immobilised ligand; 1 µM): 87.6%
O=C(Nc1c[nH]nc1C(=O)NC1CCNCC1)c1cc(F)cc(F)c1 — remaining binding (binding, competition with immobilised ligand; 1 µM): 94%
Cc1cnc(Nc2ccc(C(=O)N3CCC(N4CCCC4)CC3)cc2)nc1-c1cc2ccccc2s1 — remaining binding (binding, competition with immobilised ligand; 1 µM): 8%
Cn1nc(C(F)(F)F)cc1-c1cnc(N2CCc3cc(S(=O)(=O)Nc4c(F)cc(Cl)cc4F)cc(N4CCCC4=O)c32)nc1 — remaining binding (cell-free assay, competition with immobilised ligand; 1 µM): 80%
COc1cnc(Nc2cccc(S(N)(=O)=O)c2)nc1N1CCN(c2ccccc2)CC1 — remaining binding (binding, competition with immobilised ligand; 1 µM): 66%
COc1ncc2cc3ccccc3nc2c1C#N — remaining binding (cell-free assay, competition with immobilised ligand; 5 µM): 94%
Nc1ncc2c(n1)-c1c([nH]c3ccc(C#CC4CC4)cc13)CCCC2 — remaining binding (binding, competition with immobilised ligand; 1 µM): 80%
CCCOc1ccc([C@H]2[C@H](C(=O)O)[C@@H](c3ccc4c(c3)OCO4)CN2CC(=O)Nc2c(CC)cccc2CC)cc1 — remaining binding (cell-free assay, competition with immobilised ligand; 1 µM): 71%
Cc1cnn2ncc(-c3ccnc(N(C)C)n3)c2c1 — remaining binding (binding; 1 µM): 69%
O=C(Nc1cccnn1)N1CCC(=Cc2cccc(Oc3ccc(C(F)(F)F)cn3)c2)CC1 — remaining binding (cell-free assay, competition with immobilised ligand; 1 µM): 100%
N[C@@H]1CCN(c2nccc(-c3cnn4ncccc34)n2)C1 — remaining binding (binding; 1 µM): 100%
CC(C)CC(=O)N1CCc2nc(-c3ccc(Br)cc3)nc(N(C)Cc3ccccc3)c2C1 — remaining binding (cell-free assay, competition with immobilised ligand; 0.1 µM): 97%
c1cncc(-c2cccc(Nc3nccc(NC4CCCCC4)n3)c2)c1 — remaining binding (binding, competition with immobilised ligand; 10 µM): 86%
CN(C)c1nccc(-c2cnn3ncccc23)n1 — remaining binding (binding; 1 µM): 100%
O=C(NCCCN1CCOCC1)c1ccc(Nc2nccc(-c3cc4ccccc4s3)n2)cc1 — remaining binding (binding, competition with immobilised ligand; 1 µM): 43%
CN(CCCC(F)(F)F)c1nccc(-c2cnn3ncccc23)n1 — remaining binding (binding; 1 µM): 96%
O=C(c1ccc(Nc2ncc(Cl)c(-c3ccc(Cl)s3)n2)cc1)N1CCC(N2CCCC2)CC1 — remaining binding (binding, competition with immobilised ligand; 1 µM): 33%
CN(C)c1nccc(-c2cnc3ncccn23)n1 — remaining binding (binding; 1 µM): 84%
CN(C)CC#Cc1ccc(OCCCc2sc(N3CCc4cccc(C(=O)Nc5nc6ccccc6s5)c4C3)nc2C(=O)O)c(F)c1 — remaining binding (cell-free assay, competition with immobilised ligand; 1 µM): 83%
